Measurements published in ChEMBL document CHEMBL3853279, “Tadehaginosides A-J, Phenylpropanoid Glucosides from Tadehagi triquetrum, Enhance Glucose Uptake via the Upregulation of PPARγ and GLUT-4 in C2C12 Myotubes” (J Nat Prod, 2016).
Activity calls are given as the source filed them. The rule behind the calls is not given here.

How the values were obtained:
[1] = biological target: T1, Peroxisome proliferator-activated receptor gamma (Mus musculus) (UniProt P37238); experiment: Transactivation of PPARgamma in mouse C2C12 cells assessed as increase in GLUT-4 mediated 2-NBDG uptake at 10 uM after 6 hrs by fluorescence assay; assay type: cell-based
T1 sequence (whole entry): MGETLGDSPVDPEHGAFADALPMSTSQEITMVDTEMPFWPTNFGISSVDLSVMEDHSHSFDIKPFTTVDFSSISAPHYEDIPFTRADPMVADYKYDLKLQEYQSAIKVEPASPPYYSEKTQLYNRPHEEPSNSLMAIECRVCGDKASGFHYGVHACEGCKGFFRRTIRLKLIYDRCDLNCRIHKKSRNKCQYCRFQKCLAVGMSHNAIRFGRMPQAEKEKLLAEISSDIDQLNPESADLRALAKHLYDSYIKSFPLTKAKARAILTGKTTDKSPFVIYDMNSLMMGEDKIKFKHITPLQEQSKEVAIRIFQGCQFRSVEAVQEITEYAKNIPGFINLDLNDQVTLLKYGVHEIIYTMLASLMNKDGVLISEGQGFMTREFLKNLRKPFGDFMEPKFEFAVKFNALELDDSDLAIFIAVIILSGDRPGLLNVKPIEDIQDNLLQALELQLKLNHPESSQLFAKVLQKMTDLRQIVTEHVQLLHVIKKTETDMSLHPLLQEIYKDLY
Summary of the method: (§1)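 Uptake was run in C2C12 myotubes (4 days in DMEM/1% FBS) kept in serum-free DMEM. 2-NBDG 10 μM and compound (DMSO solution) were added together for the stated time. Medium was then discarded, and cells were washed twice with PBS and scraped in ice-cold PBS. Cell-associated 2-NBDG was read by fluorescence at Ex/Em 475/550 nm, under basal or insulin-stimulated conditions.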

[2] = biological target: T1, Peroxisome proliferator-activated receptor gamma (Mus musculus); experiment: Transactivation of PPARgamma in mouse C2C12 cells assessed as increase in GLUT-4 mediated 2-NBDG uptake at 10 uM after 2 to 8 hrs by fluorescence assay; assay type: cell-based; summary of the method: as §1
[3] = biological target: T1, Peroxisome proliferator-activated receptor gamma (Mus musculus); experiment: Transactivation of PPARgamma in mouse C2C12 cells assessed as increase in GLUT-4 mediated 2-NBDG uptake at 4 hrs by fluorescence assay; assay type: cell-based; summary of the method: as §1
[4] = biological target: T1, Peroxisome proliferator-activated receptor gamma (Mus musculus); experiment: Transactivation of PPARgamma in mouse C2C12 cells assessed as increase in GLUT-4 mediated 2-NBDG uptake at 5 to 20 uM at 4 hrs by fluorescence assay; assay type: cell-based; summary of the method: as §1
[5] = biological target: T1, Peroxisome proliferator-activated receptor gamma (Mus musculus); experiment: Transactivation of PPARgamma in mouse C2C12 cells at 1 to 10 uM after 24 hrs by DR-1 luciferase reporter gene assay; assay type: cell-based
Summary of the method: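 C2C12 myotubes were transiently co-transfected with a DR-1 luciferase reporter and a PPARγ expression vector. Six hours after transfection, the medium was replaced with fresh medium containing the agonist. Luciferase activity was measured 24 h later by kit assay.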

[6] = biological target: T1, Peroxisome proliferator-activated receptor gamma (Mus musculus); experiment: Transactivation of PPARgamma in mouse C2C12 cells assessed as increase in GLUT-4 levels in at 1 to 10 uM after 6 hrs by ELISA; assay type: cell-based
Summary of the method: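 Myotubes were differentiated from C2C12 myoblasts over 4 days in DMEM plus 1% FBS, then treated 6 h in serum-free DMEM at 1 and 10 μM, with rosiglitazone 10 μM as reference. Cells were PBS-washed and lysed, and lysates were spun 20 min at 13000g, 4 °C. GLUT-4 in the supernatant was quantified by mouse GLUT-4 ELISA.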

Mus musculus = organism: Mus musculus; experiment: Cytotoxicity against mouse C2C12 cells assessed as cell viability at 1 to 20 uM after 4 hrs by MTT assay; assay type: toxicity, cell-based; settings: c2c12, 4 h
Summary of the method: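 C2C12 myoblasts differentiated to myotubes in DMEM with 1% FBS, changed daily for 4 days, then seeded in 96-well plates. Cells were exposed to test compound for 4 h, with digitonin 100 μg/mL as positive control. MTT reagent was added, then DMSO, and absorbance was read at 565 nm as viability.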

[7] = biological target: T1, Peroxisome proliferator-activated receptor gamma (Mus musculus); experiment: Transactivation of PPARgamma in mouse C2C12 cells assessed as increase in GLUT-4 mediated insulin-induced 2-NBDG uptake at 4 hrs by fluorescence assay; assay type: cell-based; summary of the method: as §1

Activity [1]	SMILES	further results
Active	O=C(/C=C/c1ccc(O)cc1)O[C@H]1[C@H](Oc2cc(O)cc(O)c2)O[C@H](CO)[C@@H](O)[C@@H]1O	–
Active	O=C(/C=C/c1ccc(O)cc1)OC[C@H]1O[C@@H](Oc2cc(O)cc(O)c2)[C@H](O)[C@@H](O)[C@@H]1O	–
Active	O=C(/C=C/c1ccc(O)cc1)O[C@H]1[C@H](O)[C@@H](O)[C@H](Oc2cc(O)cc(O)c2)O[C@@H]1CO	–
Active	O=C(/C=C\c1ccc(O)cc1)O[C@H]1[C@H](Oc2cc(O)cc(O)c2)O[C@H](CO)[C@@H](O)[C@@H]1O	–

The remaining lines, values behind:

SMILES	Activity [1]	further results
O=C(/C=C/c1ccc(O)cc1)O[C@@H]1[C@@H](O)[C@H](Oc2cc(O)cc(O)c2)O[C@H](CO)[C@H]1O	Active	–
CC(=O)c1c(O)cc(O)cc1O[C@@H]1O[C@H](COC(=O)/C=C/c2ccc(O)cc2)[C@@H](O)[C@H](O)[C@H]1O	Active	–
O=C(OC[C@H]1O[C@@H](Oc2cc(O)cc(O)c2)[C@H](O)[C@@H](O)[C@@H]1O)[C@H]1[C@H](c2ccc(O)cc2)[C@H](C(=O)OC[C@H]2O[C@@H](Oc3cc(O)cc(O)c3)[C@H](O)[C@@H](O)[C@@H]2O)[C@H]1c1ccc(O)cc1	Active	Activity [2]: Active; Activity [3]: Dose-dependent effect; Activity [4]: Active; Activity [5]: Active; Activity [6]: Active; Activity (Mus musculus): Non-Toxic; Activity [7]: Dose-dependent effect
CC(=O)c1c(O)cc(O)cc1O[C@@H]1O[C@H](COC(=O)/C=C\c2ccc(O)cc2)[C@@H](O)[C@H](O)[C@H]1O	Active	–
O=C(OC[C@H]1O[C@@H](Oc2cc(O)cc(O)c2)[C@H](O)[C@@H](O)[C@@H]1O)[C@H]1[C@H](C(=O)OC[C@H]2O[C@@H](Oc3cc(O)cc(O)c3)[C@H](O)[C@@H](O)[C@@H]2O)[C@H](c2ccc(O)cc2)[C@H]1c1ccc(O)cc1	Active	–
